Results: ChEMBL document CHEMBL1142018, “Discovery and SAR of new benzazepines as potent and selective 5-HT(2C) receptor agonists for the treatment of obesity” (Bioorg Med Chem Lett, 2005)
pEC50: −log10 of the molar value.

Key:
[1] = target: T1, 5-hydroxytryptamine receptor 2B (Homo sapiens, UniProt P41595); assay: Effective concentration towards 5-hydroxytryptamine 2B receptors transfected in HEK293 cells was determined by measuring [3H]phosphoinositol release; format: functional, cell-based; details: for pEC50: read-out: EC50
T1 sequence (P41595 whole entry, canonical isoform): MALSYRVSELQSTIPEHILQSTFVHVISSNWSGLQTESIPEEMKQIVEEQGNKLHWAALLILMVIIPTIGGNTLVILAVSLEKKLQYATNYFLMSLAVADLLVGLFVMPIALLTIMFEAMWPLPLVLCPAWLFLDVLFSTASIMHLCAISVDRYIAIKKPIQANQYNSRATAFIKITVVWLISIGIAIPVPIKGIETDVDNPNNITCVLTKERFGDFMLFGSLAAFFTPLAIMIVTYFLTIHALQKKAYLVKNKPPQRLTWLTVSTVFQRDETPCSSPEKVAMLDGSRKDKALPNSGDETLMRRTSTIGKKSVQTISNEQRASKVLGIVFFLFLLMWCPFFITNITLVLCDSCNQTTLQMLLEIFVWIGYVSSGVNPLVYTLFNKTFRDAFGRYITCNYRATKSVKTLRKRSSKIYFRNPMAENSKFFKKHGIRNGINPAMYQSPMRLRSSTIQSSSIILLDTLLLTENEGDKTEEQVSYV
Outline: (§1)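 Functional agonism at human 5-HT2A, 5-HT2B or 5-HT2C receptors (the 2C as the INI isoform). Receptors were transiently transfected into HEK-293 cells, and the read-out was [³H]phosphoinositol turnover.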

Rattus norvegicus = assay: Effect on food intake after 6 hr of injection of compound by oral gavage and compared to vehicle control rats (n = 8); decreased food intake by range 10-40 mg/kg; format: functional
[2] = target: T2, 5-hydroxytryptamine receptor 2C (Homo sapiens, UniProt P28335); assay: Effective concentration towards 5-hydroxytryptamine 2C receptors transfected in HEK293 cells was determined by measuring [3H]phosphoinositol release; format: functional, cell-based; outline: as §1
T2 sequence (P28335 whole entry): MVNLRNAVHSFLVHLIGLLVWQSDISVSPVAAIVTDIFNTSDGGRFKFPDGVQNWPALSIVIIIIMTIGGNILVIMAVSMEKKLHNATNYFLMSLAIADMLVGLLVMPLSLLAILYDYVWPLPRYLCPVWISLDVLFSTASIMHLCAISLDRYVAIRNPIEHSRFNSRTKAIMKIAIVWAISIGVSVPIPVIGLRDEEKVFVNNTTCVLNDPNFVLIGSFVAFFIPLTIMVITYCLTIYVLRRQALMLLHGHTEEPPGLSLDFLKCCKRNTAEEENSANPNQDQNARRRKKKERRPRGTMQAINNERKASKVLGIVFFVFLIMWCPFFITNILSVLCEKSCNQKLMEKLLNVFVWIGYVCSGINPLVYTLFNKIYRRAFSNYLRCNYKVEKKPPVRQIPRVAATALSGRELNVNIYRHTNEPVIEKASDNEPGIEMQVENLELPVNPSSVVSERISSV

[3] = target: T3, 5-hydroxytryptamine receptor 2A (Homo sapiens, UniProt P28223); assay: Effective concentration towards 5-hydroxytryptamine 2A receptors transfected in HEK293 cells was determined by measuring [3H]phosphoinositol release; format: functional, cell-based; details: for pEC50: read-out: EC50; outline: as §1
T3 sequence (P28223 whole entry): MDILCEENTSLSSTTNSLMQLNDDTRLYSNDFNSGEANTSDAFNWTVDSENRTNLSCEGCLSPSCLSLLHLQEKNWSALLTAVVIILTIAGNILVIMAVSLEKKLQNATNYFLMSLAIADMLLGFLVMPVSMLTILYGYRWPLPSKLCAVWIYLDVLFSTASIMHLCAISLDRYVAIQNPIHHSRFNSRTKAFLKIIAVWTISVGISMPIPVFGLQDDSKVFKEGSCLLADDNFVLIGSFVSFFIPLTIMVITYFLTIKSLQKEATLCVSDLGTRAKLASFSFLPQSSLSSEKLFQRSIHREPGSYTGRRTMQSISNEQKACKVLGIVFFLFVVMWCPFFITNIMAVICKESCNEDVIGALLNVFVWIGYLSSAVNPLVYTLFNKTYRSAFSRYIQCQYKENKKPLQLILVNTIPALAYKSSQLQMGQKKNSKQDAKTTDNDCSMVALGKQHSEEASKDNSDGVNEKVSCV

[4] = target: T4, 5-hydroxytryptamine receptor 2C (Homo sapiens) (UniProt P28335); assay: Percentage maximum response relative to serotonin towards 5-hydroxytryptamine 2C receptor in HEK293 cells; format: functional, cell-based; outline: as §1
T4 sequence (whole entry): T2 sequence (P28335 whole entry)

[5] = target: T1, 5-hydroxytryptamine receptor 2B; assay: Percentage maximum response relative to serotonin towards 5-hydroxytryptamine 2B receptor at 10 uM concentration in HEK293 cells; format: functional, cell-based
[6] = target: T3, 5-hydroxytryptamine receptor 2A; assay: Percentage maximum response relative to serotonin towards 5-hydroxytryptamine 2A receptor in HEK293 cells; format: functional, cell-based; outline: as §1
[7] = target: T1, 5-hydroxytryptamine receptor 2B; assay: Percentage maximum response relative to serotonin towards 5-hydroxytryptamine 2B receptor in HEK293 cells; format: functional, cell-based; outline: as §1
[8] = Rattus norvegicus, po, 6 h, read-out: ED50

| SMILES | pEC50 [1] | pEC50 [2] | pEC50 [3] | also measured |
| --- | --- | --- | --- | --- |
| COc1cc2c(cc1Cl)C(C)CNCC2 (configuration not stated) | 6.85 | 7.96 | 7.10 | ED50 (Rattus norvegicus; [8]): 40 mg/kg |
| CC1CNCCc2c(Cl)cc(Cl)cc21 (configuration not stated) | 6.08 | 7.70 | 6.77 | – |
| CC(C)Oc1cc2c(cc1Br)C(C)CNCC2 (configuration not stated) | 6.64 | 7.17 | 7.01 | – |
| CCOc1cc2c(cc1Br)C(C)CNCC2 (configuration not stated) | 6.74 | 7.55 | 6.96 | – |
| C[C@@H]1CNCCc2ccc(Cl)c(Cl)c21 | – | 8.52 | 6.87 | Maximum response [4]: 90%; Maximum response [5]: 25%; Maximum response [6]: 35% |
| CC1CNCCc2ccc(Cl)cc21 (configuration not stated) | – | – | – | ED50 (Rattus norvegicus; [8]): 40 mg/kg |
| C[C@@H]1CNCCc2ccc(Cl)cc21 | – | – | – | Maximum response [4]: 100%; Maximum response [7]: 100%; Maximum response [6]: 70% |
| CC1CNCCc2ccc(C(F)(F)F)cc21 (configuration not stated) | 6.42 | 8.15 | 7.00 | ED50 (Rattus norvegicus; [8]): 40 mg/kg |
| COc1cc2c(cc1Br)[C@@H](C)CNCC2 | 6.66 | 8.52 | 7.10 | – |
| CC1CNCCc2ccc(Br)cc21 (configuration not stated) | 5.82 | 7.92 | 6.29 | – |
| Clc1ccc2c(c1)CCNCC2 | 6.00 | 7.92 | 7.05 | Maximum response [4]: 85%; Maximum response [7]: 100%; Maximum response [6]: 100% |
| COc1cc2c(cc1C(F)(F)F)C(C)CNCC2 (configuration not stated) | 6.89 | 8.40 | 7.38 | – |
| CC1CNCCc2cc(F)c(Cl)cc21 (configuration not stated) | 6.44 | 8.15 | 7.14 | ED50 (Rattus norvegicus; [8]): 40 mg/kg |
| CC1CNCCc2c(Cl)cccc21 (configuration not stated) | < 5.30 | 6.07 | < 5.30 | – |
| COc1ccc2c(c1)C(C)CNCC2 (configuration not stated) | 6.11 | 6.38 | 6.03 | – |
| CC1CNCCc2ccc(F)cc21 (configuration not stated) | < 5.00 | 6.39 | 5.80 | – |
| COc1cc2c(cc1Br)[C@H](C)CNCC2 | 7.52 | 8.30 | 7.52 | – |

| SMILES | pEC50 [1] | pEC50 [2] | pEC50 [3] | also measured |
| --- | --- | --- | --- | --- |
| CC1CNCCc2cc(Cl)ccc21 (configuration not stated) | 6.28 | 7.46 | 6.82 | – |
| CC1CNCCc2ccccc21 (configuration not stated) | < 5.30 | 6.47 | 5.80 | – |
| CCC1CNCCc2cc(OC)c(Br)cc21 (configuration not stated) | 7.40 | 7.96 | 7.00 | – |
| CC1CNCCc2cc(OCc3ccccc3)c(Br)cc21 (configuration not stated) | < 5.00 | 7.25 | 7.66 | – |
| COc1cc2c(cc1I)C(C)CNCC2 (configuration not stated) | 7.19 | 8.70 | 7.21 | ED50 (Rattus norvegicus): 40 mg/kg |
| CC1CNCCc2cc(O)c(Br)cc21 (configuration not stated) | 6.72 | 8.52 | 7.20 | – |
| CC1CNCCc2ccc(Cl)c(F)c21 (configuration not stated) | < 5.00 | 7.66 | 6.08 | ED50 (Rattus norvegicus; [8]): 40 mg/kg |
| COc1cc2c(cc1Br)CCNCC2 | 6.40 | 8.10 | 7.00 | – |
| CC1CNCCc2ccc(Cl)c(Cl)c21 (configuration not stated) | 5.74 | 8.22 | 6.66 | ED50 (Rattus norvegicus; [8]): 40 mg/kg |
| CC1CNCCc2cc(Cl)c(Cl)cc21 (configuration not stated) | 7.11 | 8.40 | 7.80 | ED50 (Rattus norvegicus; [8]): 40 mg/kg |
| COc1cc2c(cc1Br)C(C(C)C)CNCC2 (configuration not stated) | 6.00 | 6.80 | – | EC50 ([3]; hek293): Not Active |
| C[C@H]1CNCCc2ccc(Cl)cc21 | – | – | – | Maximum response [4]: 100%; Maximum response [7]: 100%; Maximum response [6]: 70% |
| C[C@H]1CNCCc2ccc(Cl)c(Cl)c21 | < 5.00 | 6.64 | 5.62 | Maximum response [4]: 85%; Maximum response [6]: 100% |
| CC1CNCCc2cccc(Cl)c21 (configuration not stated) | < 5.30 | 6.03 | < 5.30 | – |
| COc1cc2c(cc1Br)C(C)CNCC2 (configuration not stated) | 7.00 | 8.30 | 7.10 | ED50 (Rattus norvegicus; [8]): 40 mg/kg |
| COc1ccc2c(c1)CCNCC2C (configuration not stated) | – | 5.70 | < 5.00 | EC50 ([1]; hek293): Not Active |
